# Experiments:
# Type in all cases: functional
# Staphylococcus aureus [1] = experiment: Antibacterial activity against methicillin susceptible Staphylococcus aureus by broth dilution method
# Staphylococcus aureus [2] = experiment: Antibacterial activity against ciprofloxacin susceptible and methicillin resistant Staphylococcus aureus by broth dilution method
# Outline: (§1)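 Clinical isolates tested by CLSI broth microdilution in panels holding serial twofold drug dilutions in cation-adjusted Mueller-Hinton broth. Final inoculum 5 × 10^5 CFU/ml was made from a 0.5 McFarland suspension. Plates were incubated overnight at 35°C in ambient air, and the MIC was read as the lowest concentration inhibiting growth. Quality control strains were included in each run.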
# Staphylococcus aureus [3] = experiment: Antibacterial activity against ciprofloxacin and methicillin resistant Staphylococcus aureus by broth dilution method; outline: as §1
# Staphylococcus = experiment: Antibacterial activity against methicillin resistant coagulase negative Staphylococcus by broth dilution method
# [4] = test system: Staphylococcus epidermidis; experiment: Antibacterial activity against methicillin resistant coagulase negative Staphylococcus epidermidis by broth dilution method
# Enterococcus faecalis [5] = experiment: Antibacterial activity against Enterococcus faecalis by broth dilution method
# Enterococcus faecalis [6] = experiment: Antibacterial activity against vancomycin resistant Enterococcus faecalis by broth dilution method
# Enterococcus faecium [7] = experiment: Antibacterial activity against Enterococcus faecium by broth dilution method; outline: as §1
# Enterococcus faecium [8] = experiment: Antibacterial activity against vancomycin resistant Enterococcus faecium by broth dilution method; outline: as §1
# Escherichia coli [9] = experiment: Antibacterial activity against ciprofloxacin resistant Escherichia coli by broth dilution method; outline: as §1
# Escherichia coli [10] = experiment: Antibacterial activity against ciprofloxacin susceptible Escherichia coli by broth dilution method
# Outline: (§2)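 Broth microdilution per CLSI in panels spanning a dilution range of each agent. Cation-adjusted Mueller-Hinton broth, final inoculum 5 × 10^5 CFU/ml from a 0.5 McFarland suspension. Incubated overnight at 35°C in ambient air, with quality control strains in each run. MIC reported; values at or below the lowest concentration tested are given as that concentration.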
# Klebsiella pneumoniae = experiment: Antibacterial activity against Klebsiella pneumoniae by broth dilution method; outline: as §2
# Enterobacter cloacae = experiment: Antibacterial activity against Enterobacter cloacae by broth dilution method
# Proteus mirabilis = experiment: Antibacterial activity against Proteus mirabilis by broth dilution method
# Citrobacter freundii = experiment: Antibacterial activity against Citrobacter freundii by broth dilution method; outline: as §2
# Streptococcus pneumoniae [11] = experiment: Antibacterial activity against Levofloxacin susceptible Streptococcus pneumoniae by broth dilution method
# Outline: (§3)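 Streptococcus pneumoniae clinical isolates tested by CLSI broth microdilution. A 0.5 McFarland suspension was diluted into Mueller-Hinton broth with 3% lysed horse blood, then tested against serial drug dilutions. Plates were incubated overnight at 35°C in ambient air, and the MIC was read as the lowest inhibitory concentration. Quality control strains were included in each run.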
# Streptococcus pneumoniae [12] = experiment: Antibacterial activity against Levofloxacin resistant Streptococcus pneumoniae by broth dilution method; outline: as §3
# Streptococcus pyogenes = experiment: Antibacterial activity against Streptococcus pyogenes by broth dilution method
# Outline: (§4)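 Streptococci were tested by CLSI broth microdilution in Mueller-Hinton broth with 3% lysed horse blood, seeded from a 0.5 McFarland suspension. Incubated overnight at 35°C in ambient air, with quality control strains in each run. MIC taken over a per-agent dilution range.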
# Streptococcus agalactiae = experiment: Antibacterial activity against Streptococcus agalactiae by broth dilution method; outline: as §4
# Streptococcus viridans = experiment: Antibacterial activity against Streptococcus viridans by broth dilution method; outline: as §4
# Acinetobacter baumannii = experiment: Antibacterial activity against Acinetobacter baumannii by broth dilution method; outline: as §2
# Pseudomonas aeruginosa = experiment: Antibacterial activity against Pseudomonas aeruginosa by broth dilution method
# Haemophilus influenzae = experiment: Antibacterial activity against Haemophilus influenzae by broth dilution method
# Outline: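 Broth microdilution per CLSI using Haemophilus Test Medium broth, seeded from a 0.5 McFarland suspension. Incubated overnight at 35°C in ambient air, with quality control strains in each run. MIC read against a tested dilution range; values at the low limit are given as the lowest concentration.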
# Neisseria gonorrhoeae [13] = experiment: Antibacterial activity against ciprofloxacin resistant Neisseria gonorrhoeae isolates by broth dilution method
# Outline: (§5)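 Neisseria gonorrhoeae clinical isolates tested by CLSI broth microdilution in Mueller-Hinton broth with 3% lysed horse blood, inoculated from a 0.5 McFarland suspension. Plates were incubated overnight at 35°C in 5% CO2, and the MIC was read as the lowest inhibitory concentration. Quality control strains were included in each run.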
# Neisseria gonorrhoeae [14] = experiment: Antibacterial activity against levofloxacin resistant Neisseria gonorrhoeae isolates by broth dilution method; outline: as §5
# Neisseria gonorrhoeae [15] = experiment: Antibacterial activity against moxifloxacin resistant Neisseria gonorrhoeae isolates by broth dilution method; outline: as §5
smiles,measurement,setting,value
COc1c(N2C[C@@H](C)C[C@H](N)C2)ccc2c(=O)c(C(=O)O)cn(C3CC3)c12.O=C(O)CC(O)C(=O)O [NEMONOXACIN MALIC ACID],MIC50,Staphylococcus aureus [1],0.03 µg/mL
same,MIC90,Staphylococcus aureus [1],0.12 µg/mL
same,MIC50,Staphylococcus aureus [2],0.03 µg/mL
same,MIC90,Staphylococcus aureus [2],0.06 µg/mL
same,MIC50,Staphylococcus aureus [3],1 µg/mL
same,MIC90,Staphylococcus aureus [3],1 µg/mL
same,MIC50,Staphylococcus,0.12 µg/mL
same,MIC90,Staphylococcus,0.5 µg/mL
same,MIC50,[4],0.12 µg/mL
same,MIC90,[4],0.5 µg/mL
same,MIC50,Enterococcus faecalis [5],0.25 µg/mL
same,MIC90,Enterococcus faecalis [5],4 µg/mL
same,MIC50,Enterococcus faecalis [6],0.25 µg/mL
same,MIC90,Enterococcus faecalis [6],4 µg/mL
same,MIC50,Enterococcus faecium [7],4 µg/mL
same,MIC90,Enterococcus faecium [7],8 µg/mL
same,MIC50,Enterococcus faecium [8],4 µg/mL
same,MIC90,Enterococcus faecium [8],8 µg/mL
same,MIC50,Escherichia coli [9],> 16 µg/mL
same,MIC90,Escherichia coli [9],> 16 µg/mL
same,MIC50,Escherichia coli [10],1 µg/mL
same,MIC90,Escherichia coli [10],2 µg/mL
same,MIC50,Klebsiella pneumoniae,4 µg/mL
same,MIC90,Klebsiella pneumoniae,> 16 µg/mL
same,MIC50,Enterobacter cloacae,4 µg/mL
same,MIC90,Enterobacter cloacae,> 16 µg/mL
same,MIC50,Proteus mirabilis,8 µg/mL
same,MIC90,Proteus mirabilis,> 16 µg/mL
same,MIC50,Citrobacter freundii,0.5 µg/mL
same,MIC90,Citrobacter freundii,4 µg/mL
same,MIC50,Streptococcus pneumoniae [11],0.12 µg/mL
same,MIC90,Streptococcus pneumoniae [11],0.12 µg/mL
same,MIC50,Streptococcus pneumoniae [12],1 µg/mL
same,MIC90,Streptococcus pneumoniae [12],2 µg/mL
same,MIC50,Streptococcus pyogenes,0.12 µg/mL
same,MIC90,Streptococcus pyogenes,0.12 µg/mL
same,MIC,Streptococcus agalactiae,0.12 µg/mL
same,MIC50,Streptococcus agalactiae,0.12 µg/mL
same,MIC90,Streptococcus agalactiae,0.25 µg/mL
same,MIC50,Streptococcus viridans,0.12 µg/mL
same,MIC90,Streptococcus viridans,0.25 µg/mL
same,MIC50,Acinetobacter baumannii,4 µg/mL
same,MIC90,Acinetobacter baumannii,> 16 µg/mL
same,MIC50,Pseudomonas aeruginosa,16 µg/mL
same,MIC90,Pseudomonas aeruginosa,> 16 µg/mL
same,MIC50,Haemophilus influenzae,0.12 µg/mL
same,MIC90,Haemophilus influenzae,4 µg/mL
same,MIC,Neisseria gonorrhoeae [13],0.25 µg/mL
same,MIC,Neisseria gonorrhoeae [14],0.25 µg/mL
same,MIC,Neisseria gonorrhoeae [15],0.25 µg/mL
